# From PubChem BioAssay
# The sample as a whole holds a higher share of hits than the screen did.
# XBP1 UPR activ: activators of adaptive arm of unfolded protein response (XBP1) | CHO-XBP1 luciferase reporter, IRE1-XBP1 UPR activation, luminescence; percent of tunicamycin response, DMSO as zero | activation, % at 20 µM | 330,000 compounds, 0.33% hits;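 active = versus positive control, 20 µM dose yields 30% or more activation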;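 also: 100% = tunicamycin at 10 µg/mL and 0% = DMSO only wells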
#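 incubation = overnight seeding at 37 °C, 6 h compound treatment at 37 °C | assay system = CHO-XBP1 cells stably carrying IRE1-XBP1-driven luciferase reporter | input = 1000 cells per well | detection = luciferase luminescence | dosing = single point, 20 µM final compound, 1% DMSO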
# T cruzi repl: blocks replication of Trypanosoma cruzi. 300,000 compounds, 1.4% hits. inhibition, % (test concentration not listed). T. cruzi beta-gal in NIH3T3, luminescence, 90 h. AID 1885;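 active = mean inhibition across valid replicates above about 55%, limit read from the data; inconclusive = mean below that limit but half or more replicates reach it; inactive = mean below it, under half of replicates reach it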;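 also: signal also drops with host cell toxicity which is not excluded here; 0% = plate median of DMSO wells and 100% = zero luminescence signal; higher percent means less beta-gal luminescence so fewer parasites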
#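 assay system = mouse NIH/3T3 fibroblasts infected with β-gal-expressing T. cruzi Tulahuen C4 | input = 5,000 NIH/3T3 host cells per well | buffer or medium = DMEM plus 2% FBS | timing = 3 h host attachment, then at least 90 h co-culture | measured by = GalScreen luminescence, 60 min | evaluation = luminescence reflecting intracellular parasite burden, expressed as percent inhibition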
# L major viab: inhibitors of Leishmania major promastigote growth; Leishmania major promastigotes, resazurin fluorescence viability; inhibition, % at 10 µM; 200,000 compounds, 9% hits; AID 1063; in the data active = inhibition above about 50%;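 also: promastigotes grown with compound for 44 hours at 28 °C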
# UPR CHOP act: activators of apoptotic arm of unfolded protein response (CHOP). activation, % at 10 µM. 330,000 compounds, 0.34% hits. AID 449763. CHO-CHOP luciferase reporter, UPR activation, luminescence; percent of tunicamycin response over DMSO baseline;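 active = at 10 µM dose, activation of 40% or more, normalized to positive control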;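 also: 100% = tunicamycin at 10 µg/mL and 0% = DMSO alone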
#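 Test system: CHO-CHOP cells, stable luciferase reporter of PERK-eIF2a-CHOP signalling | Quantity: 500 CHO-CHOP cells per well | Buffer or medium: F12 plus 10% serum | Compound dosing: 10 µM single point, 0.5% DMSO | Schedule: 6 h compound treatment, 37 °C | Signal: Luciferase luminescence | Control set: Tunicamycin high control, DMSO low control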
# Dynein cargo inh: dynein cargo transport inhibition. 3617.4 mouse cells, GR-EGFP nuclear translocation imaging; test concentration mostly 20 µM; stimulated with dexamethasone, 1 µM; hits give low values. z-score, hits read low. 220,000 compounds, 0.47% hits;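 active = plate z-score of nuclear minus cytoplasmic receptor signal below a set negative limit, without overly bright fluorescence or cell loss, cut at about -3.5 in these data, passing the limit was not always enough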;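 also: z-score of nuclear minus cytoplasmic ring GR-EGFP intensity difference per well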
#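 Buffer or medium: tetracycline-free induction medium containing charcoal-stripped FBS / Reagent: dexamethasone agonist, 1.0 µM final, for 30 min / Technique: automated 10x imaging of fixed Hoechst-stained cells / Times: induction 48 h, compound 1 h, agonist 30 min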
# CHOP inhibitor: inhibitors of CHOP induction in ER stress response; inhibition, % at 10 µM; CHO-K1 CHOP-promoter luciferase, tunicamycin-induced, 15-18 h; 220,000 compounds, 3.8% hits;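 active = compounds that reduced the stress-induced luciferase reporter signal by more than about 70% of percent inhibition, limit read from the data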;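 also: 0% = tunicamycin plus vehicle and 100% = wells without tunicamycin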
# * = called active by the depositor; ? = inconclusive; . = no result given.
SMILES,XBP1 UPR activ,T cruzi repl,L major viab,UPR CHOP act,Dynein cargo inh,CHOP inhibitor
Cn1c(SCC(=O)NNC(=O)c2ccccc2)nnc1C(F)(F)F,-1,.,.,0,.,.
COc1cc(C(=O)NCc2ccc(-c3nc4ccccc4s3)cc2)cc(OC)c1OC,0,2,8,5,-0.52,54
Cc1cccc2cc(C(c3nnnn3Cc3ccccc3)N3CCN(C)CC3)c(=O)[nH]c12 (stereo not drawn),-1,4,-10,0,-0.26,-8
CCCC(=O)NC(c1ccccc1OC)c1ccc2cccnc2c1O (stereo not drawn),6,81*,100*,1,2.6,62
CCN(CC)P(=O)(Nc1ccccc1Br)c1ccc(N(C)C)cc1NC(=O)c1ccco1 (stereo not drawn),-1,57*,73*,3,0.49,5
O=[N+]([O-])c1ccc(O)c(/C=N/Nc2nc3ccccc3[nH]2)c1,4,32,100*,5,-1.2,39
Cc1ccc(-n2[nH]c(C)c(C=Nc3ccc(Br)cn3)c2=O)cc1,4,-2,-9,1,-0.45,80*
COc1ccc(OCC(=O)OCC(=O)NC2CCCCC2C)cc1 (stereo not drawn),1,.,.,1,.,.
CCc1nnc(NC(=O)c2ccc(S(=O)(=O)N3CCc4ccccc4C3)cc2)s1,1,12,-5,1,-0.043,82*
CCc1nnc(NC(=O)CCNC(=O)c2ccco2)s1,-2,-2,.,-1,.,.
COc1ccc(-n2c(CN3CCN(c4ccccc4)CC3)nc3ccc([N+](=O)[O-])cc3c2=O)c(OC)c1,-7,30,.,0,.,.
CC(C1CC1)N(Cc1ccccc1)C(=S)Nc1cccc(C(F)(F)F)c1 (stereo not drawn),3,-50,88*,3,0.53,75*
C/C(=N/NC(=O)CN1CCN(S(=O)(=O)c2ccc(C)cc2)CC1)c1ccco1,-1,5,.,-1,-0.46,13
CCOC(=O)C1CCCN(C(=O)CN2C(=O)/C(=C/c3ccc(OC)cc3)Oc3ccccc32)C1 (stereo not drawn),-1,17,74*,3,0.28,64
Cc1ccc(NC(=O)CCCCCN2C(=O)[C@@H]3Cc4ccccc4CN3C2=O)c(C)c1,-5,4,.,2,.,.
Cc1cccc(C(=O)Nc2ccc(S(=O)(=O)Nc3nc(C)cc(C)n3)cc2)c1,-3,-7,.,2,.,.
Cn1c(C2CCCCC2)nc2c1c(=O)[nH]c(=O)n2Cc1ccccc1,2,11,7,-1,0.95,72*
CCCOc1ccc([N+](=O)[O-])cc1C1NC(=S)NC(c2ccccc2)=C1C(=O)OCC (stereo not drawn),1,43,100*,-1,2.6,50
CN1CCN(C(=O)C2=C[C@@H](c3csc4ccccc34)C[C@@H](OCc3ccc(CO)cc3)O2)CC1,1,10,90*,1,1.3,15
Cc1ccc(C)c(N(CC(=O)NCCc2ccccc2)C(=O)CCC(=O)Nc2ccccn2)c1,-3,4,.,-1,.,.
CCOC(=O)CC1C(=O)NCCN1C(=S)Nc1ccccc1 (stereo not drawn),-2,-68,57*,-1,-0.42,25
CCC1CCCCN1CCCNC(=O)Cn1c(=O)c2cccn2c2cccnc21 (stereo not drawn),-3,-6,.,0,.,.
CCCCN(C)C1=Nc2cccc3cccc1c23,-3,9,57*,-1,-0.74,-6
COC(=O)c1sc(N2C(=O)c3oc4ccccc4c(=O)c3C2c2cccc(O)c2)nc1C (stereo not drawn),-1,-13,.,0,0.92,75*
CC1Cc2ccccc2N1C(=O)CSc1nc2c(c(=O)n(C)c(=O)n2C)n1Cc1ccccc1 (stereo not drawn),6,57*,64*,3,2.7,65
SMILES,XBP1 UPR activ,T cruzi repl,L major viab,UPR CHOP act,Dynein cargo inh,CHOP inhibitor
Cc1ccc(C(=O)N2CC=C(c3ccccc3)CC2)s1,0,-5,.,4,.,.
Cc1ccc(S(=O)(=O)NCCSc2nnnn2-c2cc(C)ccc2C)cc1,-3,8,100*,-1,-0.76,57
CC(C)Oc1ccc(/C(O)=C2/C(=O)C(=O)N(CCN(C)C)C2c2ccco2)cc1 (stereo not drawn),-5,1,89*,5,0.26,-30
CC(OC(=O)c1cccc(S(=O)(=O)N2CCCCCC2)c1)C(=O)Nc1ccc(S(N)(=O)=O)cc1 (stereo not drawn),-2,-5,.,-1,.,.
Cc1ccc(NC(=S)NNc2ncc(C(F)(F)F)cc2Cl)cc1,-3,-10,-3,1,1.4,57
CC1CCCCC1NC(=O)C1CCCN(S(=O)(=O)c2ccc(-n3cnnn3)cc2)C1 (stereo not drawn),-2,6,.,-1,.,.
Cc1ccccc1SC1CCN(Cc2nc(C3CC3)no2)CC1,1,20,16,0,0.26,23
Nc1nc(-c2ccccn2)nc(N)c1Cc1ccc(Cl)cc1Cl,43*,73*,101*,34,-0.23,46
Nc1cc(C(=O)N2CCN(c3ccc([N+](=O)[O-])cc3)CC2)ccc1N1CC2CC(C1)c1cccc(=O)n1C2 (stereo not drawn),-6,7,.,-1,.,.
O=C(COC(=O)CCc1nc2ccccc2c(=O)[nH]1)Nc1ccccc1OC(F)F,-3,.,.,1,.,.
CCN1C[C@@H]2[C@@H]3C(=O)N(Cc4ccccc4)C(=O)[C@@H]3[C@](CC)(C(=O)OC)N2C1=NC,1,.,.,3,.,.
Cc1ccc(S(=O)(=O)c2nc(Cc3ccccc3)oc2N2CCOCC2)cc1,-1,.,.,-1,.,.
COc1cc(/C=N/NC(=O)c2ccc(N(C)S(=O)(=O)c3ccccc3)cc2)cc(OC)c1OC,-5,0,100*,-2,-0.58,18
CCOc1ccccc1NC(=O)CCN(c1ccc(C)cc1)S(=O)(=O)c1ccccc1,-1,28,81*,4,-0.17,22
COc1ccc(NC(=O)c2cc(S(=O)(=O)N(Cc3ccccc3)c3ccccc3)ccc2Cl)cn1,-2,23,94*,0,-0.054,50
O=C(CSCc1cccc(Cl)c1)N1CCN(Cc2ccc3c(c2)OCO3)CC1,0,-2,91*,-1,-1,56
Cc1cc(C(=O)CSc2nnnn2C)c(C)n1CCc1ccc(F)cc1,-1,8,-3,2,-0.65,-23
Cc1ccccc1CSCC(=O)Nc1c(C)n(C)n(-c2ccccc2)c1=O,-1,-8,-4,0,-0.37,3
COc1ccc(-c2noc(CCC(=O)N3CCN(c4ccccc4F)CC3)n2)cc1,-2,.,.,0,.,.
Cc1ccc(NC(=O)CSc2nccn2C)cc1S(=O)(=O)N1CCOCC1,-4,14,57*,0,0.076,25
CCOc1ccc(NC(=S)N2CCN(S(C)(=O)=O)CC2)cc1,-5,0,.,1,.,.
COC(=O)N/N=C/c1ccc([N+](=O)[O-])s1,-1,34,69*,3,0.16,-57
